Measurements reported in PMC9509476 (Cell systems, 2022).

Experiments:
PPARG = experiment: PPARG; type: cell-based; details: bladder cancer cell line, absence or presence of Rosiglitazone
native kinases = experiment: full KINOMEscan panel; type: binding
human CSNK1A1 = human CSNK1A1 (Homo sapiens, UniProt P48729); experiment: CSNK1A1 enzymatic mobility shift assay; type: biochemical
p38 activity = experiment: single-cell p38 activity reporter; type: cell-based; details: RPE1 p38 reporter; for influence on p38 activity (two-sided t-test): 1 μM, 48 hours
How it was run: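 RPE1 cells stably carrying a p38 kinase translocation reporter, grown in DMEM/F12 with 10% FBS at 37C, 5% CO2. Plated at 1000 cells/well, then given test compound at 1 or 10 μM for 48 h, 4 wells per concentration. Single-cell activity taken as median cytoplasmic-ring (5-pixel) over nuclear reporter intensity, normalised to same-plate/column DMSO. Significance by t-test or KS test with Benjamini-Hochberg adjustment.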

[1] = tested on: TC32 human Ewing’s family sarcoma cells; experiment: proliferation assay; type: cell-based; details: 10 μM every 24 hours for 3 days
STS-109 human UPS cells = experiment: proliferation assay; type: cell-based; details: 10 μM daily for 8 days
KP230 cells [2] = experiment: proliferation assay; type: cell-based, mouse; details: 10 μM every 24 hours for 3 days
[3] = tested on: KP230, TC32, STS-109, HT-1080, HCT-116 cells; experiment: trypan blue staining for toxicity; type: cell-based; details: 10 μM, any of the cell lines tested
A375 cells = details: 6 and 24 hours, ref Subramanian et al., 2017; cited from earlier work
Yap1 [4] = experiment: Yap1 Western blot and immunofluorescence in KP230 cells; type: cell-based, mouse; details: 10 μM daily
HT29 cells = details: six hours of treatment, ref Subramanian et al., 2017; cited from earlier work
[5] = tested on: HCT-116 colon cancer cells; experiment: proliferation assay; type: cell-based; details: 10 μM every 24 hours for 3 days, YAP1-independent line
TEAD-YAP interaction = details: HEK-TIYL cells; ref PubChem; cited from earlier work
YAP1 [6] = experiment: YAP1-responsive TEAD luciferase reporter assay in HEK-293 cells; type: cell-based; details: 10μM, 48h of YAP overexpression
[7] = tested on: HT-1080 fibrosarcoma cells; experiment: proliferation assay; type: cell-based; details: 10 μM every 24 hours for 3 days
KP230 cells [8] = experiment: RNA sequencing and gene set enrichment analysis in KP230 cells; type: cell-based, mouse; details: 10 μM
How it was run: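 KP230 cells (murine Kras/Trp53 tumour-derived) grown in DMEM with 10% FBS, 1% L-glutamine and 1% P/S at 37C, 5% CO2. Kept at ≤20 passages and about 50% confluence. Treated with 10 μM test compound or an equal volume of DMSO. Total RNA isolated by RNeasy Mini with on-column DNase digestion, then sequenced.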

YAP1 [9] = experiment: YAP1 immunofluorescence and Western blot in H9 hPSCs; type: cell-based, human; details: H9 cells, 10 μM
Yap1 [10] = experiment: qRT-PCR of Yap1 and sarcoma target genes in KP230 cells; type: cell-based, mouse
[11] = tested on: YAP1 target genes (CTGF and CYR61); experiment: qPCR of YAP1 and target genes in H9 hPSCs; type: cell-based, human; details: 24 hrs
U2OS = experiment: proliferation in U2OS Cell Painting images; type: cell-based
KP230 cells [12] = details: 10 μM
PAX8 = details: ref PubChem; cited from earlier work
[13] = tested on: HEK293, HepG2, A549 cells; details: ref PubChem; cited from earlier work
[14] = tested on: mesenchymal lineage periosteal cells; experiment: qPCR of Hippo components in murine periosteal cells; type: cell-based, mouse; details: 5μM
How it was run: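 Periosteal cells from 4-day femoral fracture callus of 3 female 15-week CMV-Cre;R26R-rtTA;tetO-YAPS127A mice (C57Bl/6 background). Cultured in α-MEM with 15% FBS, 1% GlutaMAX and 1% P/S. Test compound given at 5 μM. 1 μM doxycycline for 48 h induced YAPS127A as positive control for YAP1 mRNA.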

Sequence of human CSNK1A1 (P48729 whole entry): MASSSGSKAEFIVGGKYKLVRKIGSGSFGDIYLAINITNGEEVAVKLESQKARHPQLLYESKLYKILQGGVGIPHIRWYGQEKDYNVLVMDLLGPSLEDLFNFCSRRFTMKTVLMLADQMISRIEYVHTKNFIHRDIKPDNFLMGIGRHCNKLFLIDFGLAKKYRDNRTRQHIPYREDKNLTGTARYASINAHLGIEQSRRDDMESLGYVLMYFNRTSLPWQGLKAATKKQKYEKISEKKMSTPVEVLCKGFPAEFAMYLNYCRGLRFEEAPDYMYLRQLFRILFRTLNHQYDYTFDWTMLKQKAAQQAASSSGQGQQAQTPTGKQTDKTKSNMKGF

With CC(C)(C)n1nc(-c2ccc(Cl)cc2)c2c(N)ncnc21 [PP2] the “effect in PPARG (FABP4) reporter assay” value (PPARG) was “reporter activation”.

With C[C@@H]1CN([C@@H](C)CO)C(=O)CCCn2nncc2CO[C@@H]1CN(C)C(=O)Nc1ccnc(N2CCOCC2)c1 [BRD-K65952656] the “binding to native kinases in full KINOMEscan panel” value (native kinases) was “failed to bind any native kinases” and the IC50 (human CSNK1A1; read-out: inhibition of CSNK1A1 IC50) was 12 µM.

In the case of CCCCNc1cc(C(=O)O)cc(S(N)(=O)=O)c1Oc1ccccc1 [BRD-K38197229], the “influence on p38 activity (two-sided t-test)” value (p38 activity) is reported as “potential inhibitors”.

With c1ccc(CNc2ncnc3ccccc23)cc1 [NB4A, N-Benzylquinazolin-4-amine] the “proliferation of TC32 cells” value [1] was “inhibited”, the “proliferation of STS-109 cells” value (STS-109 human UPS cells) was “did not affect” and the “proliferation of KP230 cells” value (KP230 cells [2]) was “inhibited”. For the same compound, the “overt toxicity by trypan blue staining” value [3] was “did not exhibit overt toxicity”, the “YAP1 mRNA z-score” value (A375 cells) was ~ −0.7 and the Yap1 nuclear localization (Yap1 [4]) was “significantly attenuated”. The Yap1 protein levels (Yap1 [4]; after 72 hours) was “reduced”, the “TAZ mRNA z-score” value (HT29 cells) was 2.04 and the “YAP1 mRNA z-score” value (HT29 cells) was 3.16. For the same compound, the “proliferation of HCT-116 cells” value [5] was “did not affect”, the “activity in assay detecting inhibitors of TEAD-YAP interaction” value (TEAD-YAP interaction) was “showed activity” and the “effect in YAP1-responsive reporter assay” value (YAP1 [6]) was “no effect”. For the same compound, the “proliferation of HT-1080 cells” value [7] was “did not affect”, the “epithelial-mesenchymal transition, angiogenesis and glycolysis pathways (GSEA)” value (KP230 cells [8]) was “down-regulated” and the “interferon alpha and gamma response pathways (GSEA)” value (KP230 cells [8]) was “up-regulated”. For the same compound, the YAP1 nuclear localization (YAP1 [9]; 24 hours) was “increased”, the “YAP1 S127 phosphorylation” value (YAP1 [9]; 24 hrs) was “reduced” and the “total YAP1 protein levels” value (YAP1 [9]; 24 hrs) was “decreasing”. For the same compound, the “transcription of Yap1, its sarcoma target genes (Foxm1, Ccl2, Hbegf, Birc5, Rela) and Amot” value (Yap1 [10]) was “did not directly alter”, the “YAP1 mRNA expression” value [11] was “did not affect” and the “expression of YAP1 target genes (CTGF and CYR61)” value ([11]; dose-dependent) was “increased”.

With Cc1ccc(-c2nn(C(C)(C)C)c3ncnc(N)c23)cc1 [PP1] the “effect in PPARG (FABP4) reporter assay” value (PPARG) was “reporter activation”.

For CO[C@@H]1CN(C)C(=O)c2ccc(NC(=O)c3ccc(-c4ccccc4)cc3)cc2OC[C@H](C)NC[C@@H]1C [BRD-K28862419, N-((3S,6S,7S)-7-methoxy-3,6,9-trimethyl-10-oxo-3,4,5,6,7,8,9,10-octahydro-2H-benzo[k][1]oxa[4,9]diazacyclododecin-13-yl)-[1,1′-biphenyl]-4-carboxamide], the “proliferation in U2OS Cell Painting images” value (U2OS) is given as −2.0 st dev, the KP230 cell viability (KP230 cells [12]) is given as “modestly yet significantly reduced” and the PAX8 inhibition (PAX8) is given as “inhibits”.

For CCCCCCCCCCCCCC(=O)O[C@@H]1[C@@H](C)[C@@]2(O)[C@@H](C=C(CO)C[C@]3(O)C(=O)C(C)=C[C@@H]23)[C@@H]2C(C)(C)[C@]12OC(C)=O [Phorbol 12-myristate 13-acetate], the “effect in PPARG (FABP4) reporter assay” value (PPARG) was “Inhibitors”.

In the case of CCc1cc(-c2n[nH]c(C)c2-c2ccc3c(c2)OCCO3)c(O)cc1O [CCT018159], the “effect in PPARG (FABP4) reporter assay” value (PPARG) is reported as “Inhibitors”.

For Nc1nc(Nc2ccccc2)nc2c1ncn2C1OC(CO)C(O)C1O (stereo not drawn) [BRD-A64933752], the “influence on p38 activity (two-sided t-test)” value (p38 activity) was “potential inhibitors”.

In the case of CO[C@@H]1CN(C)C(=O)c2cc(NC(=O)Nc3ccc(C(F)(F)F)cc3)ccc2OC[C@@H](C)NC[C@@H]1C [BRD-K34692511, 1-[(4R,7S,8S)-8-methoxy-4,7,10-trimethyl-11-oxo-2-oxa-5,10-diazabicyclo[10.4.0]hexadeca-1(12),13,15-trien-14-yl]-3-[4-(trifluoromethyl)phenyl]urea], the “inhibition of cell proliferation AC50” value [13] is given as “none of these impacts”, the “mRNA levels of Hippo components including Yap1 and Cyr61” value ([14]; 1 and 4 hours) is given as “not at 1 and 4 hours” and the “mRNA levels of Hippo components including Yap1 and Cyr61” value ([14]; 48 hours) is given as “substantially upregulated”. For the same compound, the “proliferation in U2OS Cell Painting images” value (U2OS) was “none of these impacts” and the PAX8 inhibition (PAX8) was “none of these impacts”.

In the case of COC1(C[S@@+]([O-])c2ccccc2)CCN(CCc2c[nH]c3ccc(F)cc23)CC1 [BRD-K52394958], the “influence on p38 activity (alternative statistical test)” value (p38 activity) is reported as “identified via an alternative statistical test”.

For Fc1ccc(-c2nc3n(c2-c2ccncc2)CCS3)cc1 [SKF-86002, reference compound], the “inhibitory IC50 concentrations, CSNK1A1” value (human CSNK1A1; at Km ATP) was “nanomolar range”.
